Reference: the array DNA melting data of Ke et al. (doi:10.1101/2024.01.08.574731)

What was measured:
[1] = folding enthalpy; higher = less favourable; fluorescence melt of hairpins on a sequencing array, two-state fit; details: sodium 0.088 M
How it was run: (§1)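 Melting temperature and folding enthalpy were obtained by bootstrapped two-state fitting. Fits used Cy3 fluorescence of library hairpins with annealed Cy3 and quencher oligos on a sequenced MiSeq flow cell, imaged in 50 mM Na-HEPES pH 8.0, 25 mM NaCl in 2.5 °C steps up to 60 °C and normalised to pre-quench Cy3 and control constructs. Four replicates were combined by inverse-variance weighting, and fitted temperatures were raised by 9.35 °C to match UV melts.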

[2] = melting temperature; fluorescence melt of hairpins on a sequencing array, two-state fit, raised by 9.35 °C to match UV melts; details: sodium 0.088 M
How it was run: as §1

Sequence	folding enthalpy [1]	Tm [2]
GAACGACGAAAGTCATTC (((.(((....))).)))	-21.6 kcal/mol	38.6 °C
GAACGAGGAAACTCATTC (((.(((....))).)))	-15.5 kcal/mol	24.8 °C
GAACGAGGAAACTCGTCC (.(((((....))))).)	-13.7 kcal/mol	37.8 °C
GAACGAGGAAACTCGTTC (((((((....)))))))	-41.2 kcal/mol	63.8 °C
GAACGCCGAAAGGCTTC (((.(((....))))))	-14.1 kcal/mol	44.1 °C
GAACGCGAAAGCGAATTC ((((((....)))..)))	-10.7 kcal/mol	28.8 °C
GAACGCGAAAGCGCGTTC ((((((....)))..)))	-25.5 kcal/mol	63.1 °C
GAACGCGAAAGCGGATTC ((((((....)))..)))	-15.8 kcal/mol	49.5 °C
GAACGCGGAAACGTGTTC ((((.((....)).))))	-37.7 kcal/mol	56 °C
GAACGGCGAAAGCCTTTC (((.(((....))).)))	-18 kcal/mol	39.7 °C
GAACGGGGAAACCCATTC (((.(((....))).)))	-19 kcal/mol	33.2 °C
GAACTACGAAAGTAATTC (((.(((....))).)))	-17.3 kcal/mol	31.5 °C
GAACTAGGAAACTAGCTC ((.((((....)))).))	-21.3 kcal/mol	29 °C
GAACTAGGAAACTGGTTC ((((.((....)).))))	-29 kcal/mol	43 °C
GAACTCCGAAAGGATTTC (((.(((....))).)))	-23.5 kcal/mol	35.2 °C
GAACTCGGAAACGAGTTC (((((((....)))))))	-40.9 kcal/mol	67 °C
GAACTGACGAAAGTCTTC (((..(((....))))))	-8.83 kcal/mol	23.7 °C
GAAGACCCGAAAGGGTTC (((..(((....))))))	-8.91 kcal/mol	32.6 °C
GAAGACCGAAAGGTTTTC (((.(((....))).)))	-27.4 kcal/mol	47.9 °C
GAAGACGAAAGTCAGTTC ((((((....)))..)))	-15 kcal/mol	24 °C
GAAGACGAAAGTCGGTTC ((((((....)))..)))	-12.8 kcal/mol	34.4 °C
GAAGACGGAAACATCTTC (((((.(....).)))))	-20 kcal/mol	29.8 °C
GAAGACGGAAACGTCCTC ((.((((....)))).))	-11.9 kcal/mol	35.9 °C

Sequence	folding enthalpy [1]	Tm [2]
GAAGACGGAAACGTTTTC (((.(((....))).)))	-32.6 kcal/mol	41.1 °C
GAAGAGCCGAAAGGCTTC (((..(((....))))))	-9.43 kcal/mol	31.6 °C
GAAGAGGGAAACCTCCTC ((.((((....)))).))	-14.9 kcal/mol	26.4 °C
GAAGAGGGAAACCTCTCC (.(((((....))))).)	-12.5 kcal/mol	34.2 °C
GAAGAGGGAAACCTCTTC (((((((....)))))))	-33.5 kcal/mol	55.3 °C
GAAGATCCGAAAGGATTC (((..(((....))))))	-12.6 kcal/mol	31.3 °C
GAAGCACGAAAGTGGTTC (((.(((....))).)))	-31.6 kcal/mol	61.3 °C
GAAGCAGGAAACTACTTC ((((.((....)).))))	-19 kcal/mol	31.7 °C
GAAGCAGGAAACTGCCTC ((.((((....)))).))	-13.2 kcal/mol	34.5 °C
GAAGCCGAAAGGCCGTTC ((((((....)))..)))	-6.55 kcal/mol	26.6 °C
GAAGCCGAAAGGCTTTC ((((((....))).)))	-11.1 kcal/mol	54.2 °C
GAAGCGAAAGCTTC (((((....)))))	-25.7 kcal/mol	68.1 °C
GAAGCGCGAAAGCGTTC (((.(((....))))))	-10.6 kcal/mol	41.2 °C
GAAGCGGGAAACCGCCTC ((.((((....)))).))	-10.8 kcal/mol	36.7 °C
GAAGCGGGAAACCGCTCC (.(((((....))))).)	-10.3 kcal/mol	42.5 °C
GAAGGAGAAATCCTTC ((((((....))))))	-26.8 kcal/mol	46.3 °C
GAAGGCCGAAAGGCATTC (((.(((....))).)))	-24.2 kcal/mol	62.6 °C
GAAGGCGGAAACACCTTC (((((.(....).)))))	-30.9 kcal/mol	42.7 °C
GAAGGCGGAAACGCTTTC (((.(((....))).)))	-24.9 kcal/mol	48.2 °C
GAAGGGCGAAAGCCATTC (((.(((....))).)))	-22.2 kcal/mol	57.1 °C
GAAGGGCGAAAGCCTTC (((.(((....))))))	-14.3 kcal/mol	50.8 °C
GAAGGGGAAACCCTTC ((((((....))))))	-28.6 kcal/mol	53.8 °C
GAAGGTGGAAACACCTCC (.(((((....))))).)	-12.3 kcal/mol	40.8 °C

Sequence	folding enthalpy [1]	Tm [2]
GAAGTAGGAAACCACTTC (((((.(....).)))))	-24.7 kcal/mol	34.8 °C
GAAGTAGGAAACTACTCC (.(((((....))))).)	-11.4 kcal/mol	32.5 °C
GAAGTAGGAAACTACTTC (((((((....)))))))	-42.6 kcal/mol	52.5 °C
GAAGTCGGAAACGACTTC (((((((....)))))))	-36.4 kcal/mol	66 °C
GAAGTCGGAAACGGCTTC ((((.((....)).))))	-39.7 kcal/mol	54.5 °C
GAAGTGCGAAAGCAGTTC (((.(((....))).)))	-33.5 kcal/mol	57.5 °C
GAAGTGCGAAAGCATTTC (((.(((....))).)))	-23.5 kcal/mol	51 °C
GAAGTGGAAACACTTC ((((((....))))))	-33.7 kcal/mol	54 °C
GAAGTGGGAAACCACCTC ((.((((....)))).))	-13.7 kcal/mol	32.2 °C
GAAGTTGAAAAACTTC ((((((....))))))	-28.1 kcal/mol	48.5 °C
GAAGTTGGAAACGATTTC (((.(.(....).).)))	-20.9 kcal/mol	36.7 °C
GAATAACGAAAGTTCTTC (((.(((....))).)))	-20.7 kcal/mol	32.2 °C
GAATAACGAAAGTTGTTC (((.(((....))).)))	-31 kcal/mol	45.5 °C
GAATAAGCGAAAGCTTTC (((..(((....))))))	-9.51 kcal/mol	25.7 °C
GAATACCGAAAGGTGTTC (((.(((....))).)))	-40.3 kcal/mol	51.2 °C
GAATACCGAAAGGTTTTC (((.(((....))).)))	-25.7 kcal/mol	39.5 °C
GAATACGAAAGTACTTC ((((((....))).)))	-17 kcal/mol	30.2 °C
GAATACGAAAGTAGCTTC ((((((....)))..)))	-16.4 kcal/mol	33.9 °C
GAATAGCCGAAAGGCTTC (((..(((....))))))	-7.5 kcal/mol	25.5 °C
GAATAGCGAAAGCTTTC (((.(((....))))))	-11.6 kcal/mol	33.7 °C
GAATAGGGAAACCTGTTC (((.(((....))).)))	-30.6 kcal/mol	38.2 °C
GAATCACGAAAGTGGTTC (((.(((....))).)))	-40.3 kcal/mol	53.2 °C
GAATCAGGAAACTGACTC ((.((((....)))).))	-17.3 kcal/mol	28.7 °C

Sequence	folding enthalpy [1]	Tm [2]
GAATCCCGAAAGGGTTTC (((.(((....))).)))	-23.6 kcal/mol	45.6 °C
GAATCCGAAAGGAATTC ((((((....))).)))	-23.6 kcal/mol	39.7 °C
GAATCCGAAAGGACTTC ((((((....))).)))	-19.4 kcal/mol	35.8 °C
GAATCCGAAAGGATTTC ((((((....))).)))	-13.8 kcal/mol	48.6 °C
GAATCCGGAAACAGATTC (((((.(....).)))))	-19.5 kcal/mol	31.3 °C
GAATCCGGAAACGAATTC ((((.((....)).))))	-21.1 kcal/mol	34.1 °C
GAATCGCGAAAGCGGTTC (((.(((....))).)))	-30.3 kcal/mol	61.7 °C
GAATCGGGAAACCAATTC ((((.((....)).))))	-16.3 kcal/mol	28.4 °C
GAATCGGGAAACCGGTTC (((.(((....))).)))	-35.8 kcal/mol	50.2 °C
GAATCGGGAAACTGATTC (((((.(....).)))))	-38.9 kcal/mol	45.5 °C
GAATCTGAAAAGATTC ((((((....))))))	-36.8 kcal/mol	49.8 °C
GAATCTGGAAACAGATTC (((((((....)))))))	-49.8 kcal/mol	55.6 °C
GAATGAGGAAACTCATTC (((((((....)))))))	-37.3 kcal/mol	52.8 °C
GAATGCGAAAGCACTTC ((((((....))).)))	-16.2 kcal/mol	40.9 °C
GAATGCGAAAGCAGGTTC ((((((....)))..)))	-8.65 kcal/mol	30.4 °C
GAATGCGAAAGCAGTTC ((((((....))).)))	-13.9 kcal/mol	41.8 °C
GAATGGGGAAACCCACTC ((.((((....)))).))	-13.1 kcal/mol	30 °C
GAATGTGGAAACATGTTC (((..((....))..)))	-18.7 kcal/mol	31.4 °C
GAATTAGAAATAATTC ((((((....))))))	-18.5 kcal/mol	33.3 °C
GAATTAGGAAACTAATTC (((((((....)))))))	-38.8 kcal/mol	46.9 °C
GAATTCCGAAAGGAGTTC (((.(((....))).)))	-33.6 kcal/mol	49 °C
GAATTGAAAAATTC (((((....)))))	-13.5 kcal/mol	31.7 °C
